Bioassay records (PubChem BioAssay)
MrgX1 antagonist: antagonists of human MrgX1 receptor, primary screen, HEK293 cells, Fluo-4 calcium flux; Mas-related G-protein coupled receptor member X1 (Homo sapiens), Q96LB2; BAM8-22 antagonism; stronger effect = lower value; B-score at 10 µM; 1.3% of 310,000 active;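 active = calcium-response B-score plate-corrected more than 3 library SD below zero, starting fluorescence within 5 deviations, no agonist response on first addition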;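 note: peak minus trough fluorescence over baseline after final BAM8-22 challenge near maximal dose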
Target sequence (Q96LB2 whole entry, looked up): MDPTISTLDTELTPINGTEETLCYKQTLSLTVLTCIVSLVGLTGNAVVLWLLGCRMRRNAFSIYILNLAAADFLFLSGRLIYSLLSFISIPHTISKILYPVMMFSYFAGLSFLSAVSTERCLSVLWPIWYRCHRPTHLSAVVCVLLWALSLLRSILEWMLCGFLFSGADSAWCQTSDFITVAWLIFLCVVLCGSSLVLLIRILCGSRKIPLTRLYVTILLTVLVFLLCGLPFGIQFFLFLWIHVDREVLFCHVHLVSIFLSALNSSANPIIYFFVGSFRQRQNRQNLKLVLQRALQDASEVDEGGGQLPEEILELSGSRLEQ
RGS4 act: RGS4 potentiators or activators, primary screen, cell-based, HEK293 M3R inducible RGS4, calcium flux; carbachol calcium flux Fluo4; stronger effect = lower value; B-score at 10 µM; 0.92% of 310,000 active; AID 463111, 2010;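 active = B-score of the integrated calcium signal more than 4 SD below the library mean, with starting fluorescence not abnormally high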;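 note: negative B-score means reduced calcium response which marks RGS4 activation or potentiation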
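test system = HEK293 cells with stable M3R and inducible RGS4 | schedule = recording 10 s baseline at 1 Hz, 100 s post-agonist | technique = Fluo4-AM (2 µM) calcium-flux fluorescence, kinetic read | measure = Agonist-evoked peak-minus-minimum fluorescence over baseline, integrated ratio, B score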
MrgX1 PAM: positive allosteric modulators of MrgX1, primary screen, HEK293 cells, Fluo-4 calcium flux | 0.63% of 310,000 active | Mas-related G-protein coupled receptor member X1 (Homo sapiens), Q96LB2 | B-score at 10 µM | AID 588675, 2011 | FDSS; stronger effect = higher value;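 active = plate-corrected calcium response at least 3 library SD above typical, normal starting fluorescence, not activating the receptor alone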;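 note: compound read alongside a low EC10 to EC30 dose of BAM8-22 agonist; peak minus trough fluorescence over baseline measured at the second addition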
RGS4 inh: RGS4 inhibitors, primary screen, cell-based, HEK293 M3R inducible RGS4, calcium flux. Regulator of G-protein signaling 4 (Homo sapiens), P49798. Fluo-4 calcium flux; stronger effect = higher value; triggered by carbachol at its EC20. B-score at 10 µM. 0.45% of 310,000 active. AID 463165, 2010;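 active = B-score, a plate-corrected calcium signal, over three deviations above library mean, with baseline fluorescence within five deviations of library mean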;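 note: RGS4 expression induced by doxycycline in cells with stable M3 receptor; B-score is computed from the integrated fluorescence ratio over baseline after carbachol; higher B-score means a larger calcium signal and so more RGS4 inhibition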
Target sequence (P49798 whole entry, looked up): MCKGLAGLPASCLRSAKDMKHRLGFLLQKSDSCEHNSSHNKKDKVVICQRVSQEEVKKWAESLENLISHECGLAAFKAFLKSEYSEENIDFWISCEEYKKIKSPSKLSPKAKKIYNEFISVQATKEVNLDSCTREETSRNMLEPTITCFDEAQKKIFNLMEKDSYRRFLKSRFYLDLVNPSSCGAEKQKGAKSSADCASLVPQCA
MrgX1 agonist: agonists of human MrgX1 receptor, primary screen, HEK293 cells, Fluo-4 calcium flux; B-score at 10 µM; 0.44% of 310,000 active; Mas-related G-protein coupled receptor member X1 (Homo sapiens), Q96LB2; Fluo-4 calcium fluorescence, agonist mode; stronger effect = higher value;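 active = calcium response B-score plate-corrected fluorescence ratio at least 3 library SD, with starting fluorescence B-score inside 5 SD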
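Material: MrgX1-expressing HEK293 cells; input: 15,000 cells per well; doses: test compound given as first of three sequential additions; schedule: overnight plating before 1 h dye loading; technique: Fluo-4 NW calcium-flux fluorescence, kinetic read; evaluation: baseline-normalised fluorescence change ratio, B-scored; control set: plate-wise positive and negative controls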
MrgX1 ag confirm: MrgX1 receptor agonists, duplicate retest, confirmation, HEK293 cells, Fluo-4 calcium flux; activation, % at 10 µM; Fluo-4 calcium fluorescence, FDSS; 78% of 600 active; shares compounds with MrgX1 agonist;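 active = calcium signal rise, corrected for plate position, at least 3 library SD high, with starting brightness within 5 such deviations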
HEK293 Ca flux: nonspecific calcium signal in parental HEK293, confirmation, counter-screen for MrgX1 antagonist project, parental HEK293 cells, Fluo-4 calcium flux; 2% of 4,000 active; fluorescence ratio F(max-min)/F0 at 10 µM; Fluo-4 calcium fluorescence, FDSS; shares compounds with MrgX1 antagonist;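 active = duplicate-averaged calcium fluorescence ratio at least three times the standard deviation of buffer wells, a nonspecific response in parental cells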
HEK293 Ca counter: calcium response in parental HEK293 cells, primary screen, counter-screen for MrgX1 allosteric activator project, cell-based, Fluo-4 calcium flux, duplicate; shares compounds with MrgX1 antagonist; Fluo-4 fluorescence ratio; stronger effect = higher value; fluorescence ratio F(max-min)/F0 at 10 µM; 0.4% of 4,000 active;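 active = calcium fluorescence ratio, averaged over duplicates, at least 3 SD of the buffer-well ratio, meaning a nonspecific response in receptor-free cells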;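 note: untransfected parental HEK293 lacking MrgX1 used as counterscreen for MrgX1 allosteric activators; fluorescence change taken during the second addition on a kinetic imager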
HEK293 Ca cntr2: calcium response in parental HEK293 cells, primary screen, counter-screen for MrgX1 agonist project, cell-based, Fluo-4 calcium flux, duplicate, agonist mode; shares compounds with MrgX1 antagonist; Fluo-4 calcium fluorescence (FDSS); stronger effect = higher value; fluorescence ratio F(max-min)/F0 at 10 µM; 8.7% of 4,000 active;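 active = calcium fluorescence ratio at least three times the spread of buffer wells, meaning a non-specific response in parental cells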
The depositor's hits bear a star; i = inactive; nt = no result shown. A selection: hits, their analogues and other compounds. The true share with any hit is near 3.5%.

SMILES	MrgX1 antagonist	RGS4 act	MrgX1 PAM	RGS4 inh	MrgX1 agonist	MrgX1 ag confirm	HEK293 Ca flux	HEK293 Ca counter	HEK293 Ca cntr2
O=C(Cn1nnc2ccccc21)NNC(=O)c1ccccc1	i	i	i	i	i	nt	nt	nt	nt
COC(=O)c1c(Cl)c2n3ccccc3c(C)c(-c3ccccc3)c-2c1C(=O)OC	i	i	i	i	27.2*	i	i	i	i
O=C(CCN1CCC(c2ccccc2)C1)c1ccc2c(c1)OCCO2 (stereo not given)	i	i	i	i	36.4*	i	i	i	i
COc1cc(/C=C(\C#N)C(=O)Nc2cccc(C(=O)O)c2)ccc1OCc1ccc(F)cc1	i	i	i	i	i	nt	nt	nt	nt
CCOC(=O)c1ccc(N2C(=O)C3C(C2=O)C(C(=O)c2ccc(Cl)cc2)N2CCCC32)cc1 (stereo not given)	i	i	i	i	43.1*	i	i	i	52.3*
NC(=O)N1c2ccccc2CC(=O)c2ccccc21	i	i	i	i	46.9*	250.5%*	i	i	52.3*
Cn1nc(C(=O)N2CCN(C(c3ccccc3)c3ccccc3)CC2)c2ccccc2c1=O	i	i	i	i	i	nt	nt	nt	nt
COc1cccc(-n2c(SCC(=O)NCC3CCCO3)nc3c([nH]c4ccccc43)c2=O)c1 (stereo not given)	i	i	i	i	30*	99.1%*	i	i	i
Cc1ccc(NS(=O)(=O)c2ccc(C(=O)N3CCC3)cc2)cc1	i	i	i	i	i	nt	nt	nt	nt
Cc1onc(-c2ccccc2)c1C(=O)NNC(=S)NC(=O)c1ccc(Br)cc1	i	i	i	i	85.7*	705.3%*	i	i	138*
Cc1cn2c(=O)c(C(=O)N3CCN(c4ccccc4)CC3)cnc2s1	i	i	i	i	i	nt	nt	nt	nt
Cc1ccccc1C(=O)NNC(=S)NC(=O)c1ccc(Cl)cc1Cl	i	-10.2*	i	i	172*	775.8%*	i	i	154*
COc1ccc(C(=O)N2CCCC(N3CCN(c4ccccc4F)CC3)C2)c(OC)n1 (stereo not given)	i	i	i	i	i	nt	nt	nt	nt
O=C(CCS(=O)(=O)c1ccc(Br)s1)Nc1ccccc1Br	i	i	i	i	i	nt	nt	nt	nt
CC(C)NC(=O)CC1C(=O)N(Cc2ccccc2)C(C)c2nc3ccccc3n21 (stereo not given)	i	i	i	i	i	nt	nt	nt	nt
Cc1cc(N2CCCCC2)nc(NCc2ccccc2)n1	i	i	i	i	82.8*	339.8%*	i	i	i
COc1cc(C=C(c2nc3ccccc3s2)c2nc3ccccc3s2)ccc1O	i	i	i	i	i	nt	nt	nt	nt
COc1ccc(C(=O)Nc2cc(=O)n(C)c(=O)n2C)cc1OC	i	i	i	i	i	nt	nt	nt	nt
O=C(COC(=O)c1cc(Cl)ccc1O)NCCC1=CCCCC1	i	i	i	i	i	nt	nt	nt	nt
CCOc1ccc(NS(=O)(=O)c2cc(C(=O)N(CC)CC(=O)NCc3cccs3)ccc2C)cc1	i	i	i	i	i	nt	nt	nt	nt
CCOC(=O)c1c(NC(=O)c2ccccc2C(=O)O)sc2c1CCCC2	i	i	i	i	34.1*	191.8%*	i	i	i
O=C(CCN1CCC(c2ccccc2)C1)c1cccs1 (stereo not given)	i	i	i	i	43.7*	140.1%*	i	i	i
CCOC(=O)N1CCN(Cc2nc3cc(NC(=O)c4ccco4)ccc3n2C)CC1	i	i	i	i	i	nt	nt	nt	nt
CCNc1nc(NCC)n2c(SCC(=O)c3ccccc3F)nnc2n1	i	i	i	i	i	nt	nt	nt	nt
O=C1/C(=C/c2ccccc2)Nc2ccccc21	i	i	i	i	128*	i	0.409*	i	224*
SMILES	MrgX1 antagonist	RGS4 act	MrgX1 PAM	RGS4 inh	MrgX1 agonist	MrgX1 ag confirm	HEK293 Ca flux	HEK293 Ca counter	HEK293 Ca cntr2
CSCCC(NC(N)=O)C(=O)Nc1cccc(C#N)c1 (stereo not given)	i	i	i	i	i	nt	nt	nt	nt
Cc1n[nH]c(C)c1S(=O)(=O)N1CCN(c2ccccn2)CC1	i	i	i	i	i	nt	nt	nt	nt
O=C1C(=O)N(Cc2cccs2)c2ccccc21	i	i	i	i	32.7*	184.8%*	i	i	i
O=C(NNC(=S)NC(=O)C12CC3CC(CC(C3)C1)C2)c1ccncc1	i	i	i	i	117*	600.4%*	i	i	121*
Nc1ncnc2c1ncn2[C@H]1C[C@H](O)[C@@H](COP(=O)(O)O)O1	i	i	i	i	i	nt	nt	nt	nt
Cc1c(Cl)cccc1NC(=O)CSc1nc2ncc(Cl)cc2[nH]1	i	i	i	i	i	nt	nt	nt	nt
c1ccc(CNc2ncnc3scc(-c4cccs4)c23)nc1	i	i	i	i	26.5*	159.9%*	i	i	i
Cc1ccc(C2C3=C(CC(C)(C)CC3=O)NC3=C2C(=O)c2ccccc23)cc1 (stereo not given)	i	i	i	i	i	nt	nt	nt	nt
